Assay results reported in ChEMBL document CHEMBL1126990, “Design and synthesis of 18F-labeled neurotoxic analogs of MPTP” (J Med Chem, 1993).

Columns and labels:
Type in all cases: ADME
[1] = Ratio between Vmax and Km
Method in brief: (§1)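 Rat liver MAO (crude P2 mitochondrial fraction from adult male Wistar rats, in pH 7.4 phosphate buffer) incubated with substrate at 30 μM to 5 mM; colorimetric detection of H2O2 formed. Blanks contained 0.1 mM pargyline. Vmax and Km from linear regression of Lineweaver-Burk plots; means ± SE of n separate experiments; ANOVA with post-hoc Scheffe test.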

MAO = experiment: Michaelis-Menten constant (Km) for oxidation by rat liver MAO; method in brief: as §1
Rattus norvegicus [2] = species: Rattus norvegicus; experiment: Maximal rate (Vmax) for oxidation by rat liver MAO; method in brief: as §1
Rattus norvegicus [3] = species: Rattus norvegicus; experiment: Maximal rate (Vmax) for oxidation by rat liver MAO (results are means of number of separate experiments, n=5); method in brief: as §1
[4] = separate experiments, n=5); method in brief: as §1

Compound	Ratio [1]	Km (MAO) [µM]	Vmax (Rattus norvegicus [2])	Vmax (Rattus norvegicus [3])	Km [4] [µM]
CN1CC=C(c2ccccc2CO)CC1	0.74	370	273 nM hr-1 (mg of protein)-1		
CN1CC=C(c2ccccc2CCl)CC1	1.24			231 nM hr-1 (mg of protein)-1	186
